Here are results for 21 compounds from ChEMBL document CHEMBL2010652, “Synthesis and evaluation of analogues of estrone-3-O-sulfamate as potent steroid sulfatase inhibitors” (Bioorg Med Chem, 2012).

Assay [1] deals with T1, Steryl-sulfatase (Homo sapiens, UniProt P08842).
T1 sequence (P08842 whole entry): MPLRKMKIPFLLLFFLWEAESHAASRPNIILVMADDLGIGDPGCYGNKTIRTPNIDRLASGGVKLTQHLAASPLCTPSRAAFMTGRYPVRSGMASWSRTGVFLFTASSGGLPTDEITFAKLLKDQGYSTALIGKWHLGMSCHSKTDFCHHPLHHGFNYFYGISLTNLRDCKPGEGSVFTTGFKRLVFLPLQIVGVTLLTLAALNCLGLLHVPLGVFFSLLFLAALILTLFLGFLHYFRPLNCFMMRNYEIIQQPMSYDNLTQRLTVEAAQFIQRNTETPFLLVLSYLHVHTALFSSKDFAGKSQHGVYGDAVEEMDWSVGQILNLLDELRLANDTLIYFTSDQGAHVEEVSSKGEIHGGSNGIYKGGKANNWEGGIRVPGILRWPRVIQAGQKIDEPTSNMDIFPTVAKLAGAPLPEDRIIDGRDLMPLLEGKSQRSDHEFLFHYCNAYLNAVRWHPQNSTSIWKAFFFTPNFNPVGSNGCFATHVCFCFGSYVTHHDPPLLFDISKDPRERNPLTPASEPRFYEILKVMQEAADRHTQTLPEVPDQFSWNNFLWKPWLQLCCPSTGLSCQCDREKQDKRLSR

The target in assay [2] is T1, Steryl-sulfatase. Nature of the assay: Inhibition of steroid sulfatase in human MCF7 cells using [3H]E1S as substrate after 20 hrs by scintillation spectrometry. In kind it is cell-based. An outline of the steps: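 Intact MCF-7 monolayers incubated 20 h at 37 °C with [3H]E1S (5 pmol, 7 × 10^5 dpm) in serum-free minimal essential medium, with or without inhibitor (0.1–10 range). Estrone product separated from E1S by toluene partition; [14C]estrone corrected procedural losses. 3H/14C counted by scintillation; E1S hydrolysed calculated from 3H counts and substrate specific activity; IC50 derived.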

The target in assay [3] is T2, Steryl-sulfatase (Homo sapiens) (UniProt P08842).
T2 sequence (whole entry): T1 sequence (P08842 whole entry)
In words: Inhibition of steroid sulfatase in human MCF7 cells using [3H]E1S as substrate at 10 uM after 20 hrs by scintillation spectrometry. In kind it is cell-based. An outline of the steps:
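Intact MCF-7 monolayers exposed to inhibitor with [3H]E1S (5 pmol, 60 Ci/mmol) in serum-free minimal essential medium, 20 h at 37 °C. Product estrone split from E1S by toluene partition, with [14C]estrone as recovery marker. 3H and 14C counted by scintillation. E1S hydrolysed calculated from 3H counts, corrected for volumes and 14C recovery, and from substrate specific activity.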

In assay [4] the test system is Rattus norvegicus. Nature of the assay: Inhibition of steroid sulfatase in rat liver at 10 mg/kg, po. In kind it is functional.
Assay [5] has as its system Rattus norvegicus. In words: Inhibition of steroid sulfatase in rat liver at 10 mg/kg, po administered as single dose measured up to 7 days. Conditions: 168 h. Type of assay: functional.
The test system of assay [6] is Rattus norvegicus. Nature of the assay: Inhibition of steroid sulfatase in rat liver at 10 mg/kg, sc. Type of assay: functional. To be noted: route subcutaneous.
Assay [7] deals with Rattus norvegicus. In words: Inhibition of steroid sulfatase in rat liver at 10 mg/kg, sc administered as single dose measured up to 7 days. Type of assay: functional. Conditions: 168 h, route subcutaneous.
Assay [8] has as its target T2, Steryl-sulfatase (Homo sapiens). Conditions: MCF7, 0.01 uM.

A word on the IC50: it is the concentration that gives 50% inhibition. By inhibition is commonly meant the percentage by which the read-out fell short of the control. What is called inhibition in vivo is how much of the control response was suppressed. Low values mean little suppression, high ones strong suppression.

Each structure is given as a SMILES string. A value given as a limit tells only on which side of the number the result lay.

As to `Cc1cc2c(cc1OS(N)(=O)=O)CC[C@@H]1[C@@H]2CC[C@]2(C)C(=O)CC[C@@H]12`, on Steryl-sulfatase [1], the IC50 was greater than 10000 nM. Take `C[C@]12CC[C@@H]3c4ccc(OS(N)(=O)=O)c(Br)c4CC[C@H]3[C@@H]1CCC2=O`: the IC50 is 42 nM against Steryl-sulfatase [2] and 1200 nM against Steryl-sulfatase [1]. On the same counts, the results for `CCCc1cc2c(cc1OS(N)(=O)=O)CC[C@@H]1[C@@H]2CC[C@]2(C)C(=O)CC[C@@H]12` are 236 nM and 2900 nM. On the same counts, the results for `C=CCc1cc2c(cc1OS(N)(=O)=O)CC[C@@H]1[C@@H]2CC[C@]2(C)C(=O)CC[C@@H]12` are 37 nM and 2500 nM. As for `C[C@]12CC[C@@H]3c4ccc5c(c4CC[C@H]3[C@@H]1CCC2=O)NS(=O)(=O)O5`, the IC50 against Steryl-sulfatase [1] was greater than 10000 nM. `C[C@]12CC[C@@H]3c4cc([N+](=O)[O-])c(OS(N)(=O)=O)cc4CC[C@H]3[C@@H]1CCC2=O`: the IC50 at Steryl-sulfatase [2] was determined as 8.3 nM; at Steryl-sulfatase [1], 70 nM. Regarding `C[C@]12CC[C@@H]3c4cc(I)c(OS(N)(=O)=O)cc4CC[C@H]3[C@@H]1CCC2=O`, inhibition against Steryl-sulfatase [2] was half-maximal at 0.81 nM (IC50). `C[C@]12CC[C@@H]3c4cc(C(F)F)c(OS(N)(=O)=O)cc4CC[C@H]3[C@@H]1CCC2=O` registered an IC50 at Steryl-sulfatase [1] of 0.1 nM. In other words, the sub-nanomolar range. In turn, `C=CCc1cc2c(c(CC=C)c1OS(N)(=O)=O)CC[C@@H]1[C@@H]2CC[C@]2(C)C(=O)CC[C@@H]12` had an IC50 at Steryl-sulfatase [1] greater than 10000 nM. The same compound gave an inhibition in assay [3] of less than 10%.

Regarding `C[C@]12CC[C@@H]3c4ccc(OS(N)(=O)=O)cc4CC[C@H]3[C@@H]1CCC2=O` [EMATE], the inhibition in vivo at 10 mg/kg is 99% with Rattus norvegicus [4], greater than 95% with Rattus norvegicus [5], 99% in the assay on Rattus norvegicus [6] and greater than 95% with Rattus norvegicus [7]. For the same compound, the IC50 is 0.83 nM on Steryl-sulfatase [2] and 18 nM against Steryl-sulfatase [1]. For `C[C@]12CC[C@@H]3c4ccc(OS(N)(=O)=O)c([N+](=O)[O-])c4CC[C@H]3[C@@H]1CCC2=O`, the IC50 on Steryl-sulfatase [2] amounted to 0.01 nM; against Steryl-sulfatase [1], 0.8 nM.

Consider `C[C@]12CC[C@@H]3c4cc(C#N)c(OS(N)(=O)=O)cc4CC[C@H]3[C@@H]1CCC2=O`, for which the 50% inhibitory concentration (IC50) against Steryl-sulfatase [2] came to 1.2 nM; against Steryl-sulfatase [1], 5.2 nM. `CCc1cc2c(cc1OS(N)(=O)=O)CC[C@@H]1[C@@H]2CC[C@]2(C)C(=O)CC[C@@H]12` displayed an IC50 against Steryl-sulfatase [1] of 820 nM. For `C[C@]12CC[C@@H]3c4cc(F)c(OS(N)(=O)=O)cc4CC[C@H]3[C@@H]1CCC2=O`, the IC50 against Steryl-sulfatase [2] was found to be 0.62 nM; against Steryl-sulfatase [1], 5.6 nM. Consider `CCCc1c(OS(N)(=O)=O)ccc2c1CC[C@@H]1[C@@H]2CC[C@]2(C)C(=O)CC[C@@H]12`, for which, on Steryl-sulfatase [1], the IC50 was greater than 10000 nM. In assay [3], the inhibition is less than 10%. `C[C@]12CC[C@@H]3c4cc(Cl)c(OS(N)(=O)=O)cc4CC[C@H]3[C@@H]1CCC2=O`: the IC50 stood at 0.44 nM against Steryl-sulfatase [2] and 3.4 nM against Steryl-sulfatase [1].

The compound `C[C@]12CC[C@@H]3c4cc5c(cc4CC[C@H]3[C@@H]1CCC2=O)OS(=O)(=O)N5` gave an IC50 against Steryl-sulfatase [1] greater than 10000 nM.

In the case of `C[C@@]12CCC[C@H]1[C@@H]1CCc3cc(OS(N)(=O)=O)ccc3[C@H]1CC2`, the IC50 against Steryl-sulfatase [1] worked out at 199 nM. Also, the inhibition in assay [8] was determined as 97%.

`CCCc1cc2c(c(CCC)c1OS(N)(=O)=O)CC[C@@H]1[C@@H]2CC[C@]2(C)C(=O)CC[C@@H]12` yielded an IC50 against Steryl-sulfatase [1] greater than 10000 nM. In assay [3], this compound had an inhibition of less than 10%. In turn, `CN1c2cc3c(cc2OS1(=O)=O)CC[C@@H]1[C@@H]3CC[C@]2(C)C(=O)CC[C@@H]12` registered an IC50 on Steryl-sulfatase [1] greater than 10000 nM. Regarding `C[C@]12CC[C@@H]3c4cc(Br)c(OS(N)(=O)=O)cc4CC[C@H]3[C@@H]1CCC2=O`, 0.11 nM corresponded to half-maximal inhibition against Steryl-sulfatase [2] (IC50).
